The subject of assay [1] is Cx43 hemichannels (cultured pig ventricular cardiomyocytes). Format: cell-based. The following applies: Vm +70 mV, siCx43 n = 9, siCx43scr n = 6, MOCK n = 3, ***P < 0.001 siCx43 versus MOCK and siCx43scr.
The test system of assay [2] is porcine Cx43 gene gja1 / Cx43 expression. The experiment in a line: Cx43 expression. The following applies: cultured pig ventricular cardiomyocytes. Format: cell-based.
Assay [3] concerns Cx43 hemichannels (pig ventricular cardiomyocytes). Nature of the assay: Unitary hemichannel currents in isolated pig left ventricular cardiomyocytes. The note with it: Vm −70 to +80 mV. The class given is cell-based.
In assay [4] the target is Cx43 hemichannels (HeLa-Cx43 cells) (Mus musculus, UniProt P23242). The class given is cell-based. The following applies: for Qm (% normalized to average before peptide addition), time course: repeated Vm steps to +70 mV, n = 3; for Qm versus control / HC-mediated unitary events: concentration not given; for Qm versus control: Vm +70 mV (30 s); for Qm at steady state (reduction to, % of value before peptide): n = 5. In a few lines:
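HeLa cells stably express mouse Cx43 from a CMV vector and are kept in DMEM with 20 % FBS, 2 mM glutamine and 1 μg/mL puromycin. In whole-cell clamp (1–3 MΩ pipettes, pH 7.2, 50 nM Ca2+, 1 kHz filter), peptide is pre-incubated 30 min or added during recording. Qm is integrated unitary current over each step, normalized to pre-peptide or […] control. Mean ± SEM, ANOVA/Bonferroni or t test.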

A further assay relates to Panx1 HCs. The following applies: 20 μM; ref [6]; cited from earlier work.
Setting [5] is: scrambled peptide, Vm +70 mV, HeLa-Cx43.

Entries after “also recorded” stand apart in the source; their conditions may differ. Where two headings read alike, the source gives them in different places. Ends that are not written are not given here.

Sequence of Cx43 hemichannels (HeLa-Cx43 cells) (P23242 whole entry): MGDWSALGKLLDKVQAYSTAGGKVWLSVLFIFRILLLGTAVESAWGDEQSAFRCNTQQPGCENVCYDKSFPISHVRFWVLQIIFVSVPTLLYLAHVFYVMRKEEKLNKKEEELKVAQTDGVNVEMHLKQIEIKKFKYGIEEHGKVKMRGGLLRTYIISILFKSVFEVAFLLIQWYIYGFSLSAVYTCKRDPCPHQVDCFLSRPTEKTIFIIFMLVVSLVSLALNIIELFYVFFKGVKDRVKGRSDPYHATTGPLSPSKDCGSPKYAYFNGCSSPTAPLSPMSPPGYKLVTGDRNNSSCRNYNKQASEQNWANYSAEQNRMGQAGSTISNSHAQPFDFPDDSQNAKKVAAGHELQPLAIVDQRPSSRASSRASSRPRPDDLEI

Take 5′-AGAGAUACGAACAAGAGAG-3′ [siCx43^scr]: in assay [1], the “Cx43 HC unitary current activity (Qm)” value is on record as “no effect”. The “effect on Cx43 expression” value in assay [2] (scrambled siRNA) is on record as “no effect”.
Take 5′-GAAAGAGGAGGAACUCAAA-dTdT-3′ [siCx43]: in assay [1] (listed as siRNA directed against Cx43), the “Cx43 HC unitary current activity (Qm)” value was “significantly inhibited”. The “Cx43 expression, % of control (MOCK)” value in assay [2] (*P < 0.05 versus siCx43scr and MOCK) is listed as 50%. Also, the Cx43 expression knockdown in assay [2] (siRNA 24 h) was ~ 50%.
Consider `CC1(C)[C@@H](OC(=O)CCC(=O)O)CC[C@]2(C)[C@H]3C(=O)C=C4[C@@H]5C[C@@](C)(C(=O)O)CC[C@]5(C)CC[C@@]4(C)[C@]3(C)CC[C@@H]12` [carbenoxolone], for which the “unitary current events in cardiomyocytes” value is “not influenced; also recorded: not affected” in assay [3] (20 μM); “no effect” in assay [3] (20 μM, listed as Carbenoxolone); “acted inhibitory; also recorded: clearly inhibited the currents” in assay [3] (100 μM). For the same molecule, in assay [4] (100 μM, Vm = +70 mV, HeLa-Cx43), the unitary current activity result is recorded as “rapidly disappeared”. Also, the “block of Panx1 HCs” value in the assay on Panx1 HCs is given as “known to block Panx1 HCs”.
As for PSFDSRHCIVKYV [SGap26], in assay [4] (1 mM, Vm +70 mV, HeLa-Cx43), the “inhibition of Qm at 1 mM” value is given as “strong inhibition”. In addition, the “inhibitory effect on Qm over concentration range” value in assay [4] (concentration range at which Gap26 displayed inhibition) is recorded as “did not exhibit inhibitory effects”. Further, the “Qm (% normalized to average before peptide addition), time course” value in assay [4] is given as “around 100%”. Also, the Qm versus control result in assay [4] (scrambled peptide, HeLa-Cx43) is given as “not different from control”. Further, the HC-mediated unitary events result in assay [4] (setting [5]) was “did not reveal any inhibition”. The “Qm decay over time” value in assay [4] (time course, Vm steps to +70 mV, scrambled peptide) is “did not cause any Qm decay”.
A word on the IC50: it is the midpoint of a concentration-inhibition curve. The low end stands for inhibition by little substance, the high end for a need for much substance. The molecule SRPTEKTIFII [Gap27, SRPTEKTIFII] showed a half-maximal inhibitory concentration (IC50) in assay [4] of approximately 161 µM. Besides, the “Qm at steady state (reduction to, % of value before peptide)” value in assay [4] (300 μM, Vm steps to +70 mV, **P < 0.01 versus SGap27) was ~ 15%.
Consider TFEPIRISITK [SGap27], for which the “effect on Qm versus concentration” value in assay [4] (concentration dependence, Vm +70 mV, HeLa-Cx43) is “did not affect Qm unless it was applied at 1 mM concentration”. In addition, in assay [4], the “Qm (% normalized to average before peptide addition), time course” value is recorded as “around 100%”. Also, the Qm versus control result in assay [4] (scrambled peptide, HeLa-Cx43) is “not different from control”. Also, the HC-mediated unitary events entry in assay [4] (setting [5]) was “did not reveal any inhibition”.
Regarding VCYDKSFPISHVR [Gap26, VCYDKSFPISHVR], the IC50 in assay [4] is approximately 81 µM. Also, the “Qm at steady state (reduction to, % of value before peptide)” value in assay [4] (250 μM, Vm steps −30 to +70 mV, *P < 0.05 versus SGap26) was ~ 35%.

(Values after paper PMC3662472 (Basic research in cardiology, 2012).)
